The values below come from ChEMBL document CHEMBL4382237, “Design, Synthesis, and Biological Evaluation of 2-Nitroimidazopyrazin-one/-es with Antitubercular and Antiparasitic Activity” (J Med Chem, 2018).

Values after ≈ are worked out from the molar mass of the structure shown.

In one experiment the test system is Giardia intestinalis. Description: Antiparasitic activity against Giardia lamblia WB trophozoites after 24 to 48 hrs by CellTiter-Glo luminescent cell viability assay. As to conditions: Giardia duodenalis.
The subject of the next experiment is Clostridioides difficile. The experiment is described as follows: Antibacterial activity against Clostridium difficile 630 ATCC BAA-1382 by broth microdilution assay. The experiment is classed as functional. The method in brief:
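Broth microdilution run essentially per an earlier report. MIC taken as the lowest concentration with no visible growth. Replicates typically agreed within one 2-fold dilution. The median MIC is reported, with a range where the median fell between two tested concentrations.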
In general terms: In broth dilution the organism is exposed to a series of concentrations in liquid medium.

In experiment [1] the test system is Mycobacterium tuberculosis. The experiment is described as follows: Antibacterial activity against non-replicating Mycobacterium tuberculosis H37Rv after 5 days under hypoxic condition by resazurin dye-based fluorescence assay. The experiment is classed as functional. The conditions noted are these: 120 h. The method in brief: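 Same H37Rv inoculum (OD600 0.001, ~2 x 10^4 CFU/mL) in 7H9S with serially diluted compound. Plates held 5 days at 0.1% oxygen, then resazurin plus Tween-80 added.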
Background: Resazurin is reduced to fluorescent resorufin, in cell work by metabolically active cells.

The next experiment has as its system Entamoeba histolytica. Description: Antiparasitic activity against Entamoeba histolytica HM-1:IMSS trophozoites after 24 to 48 hrs by CellTiter-Glo luminescent cell viability assay. The experiment is classed as functional, organism-based. A digest of the protocol: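 Axenic trophozoites were kept in TYI-S-33 with penicillin (100 U/mL) and streptomycin (100 µg/mL) and harvested in log phase. 5000 parasites per well were exposed to a final 8-point two-fold series of 0.39–50 µM, from 10 mM DMSO stocks. Plates were incubated 24–48 h at 37 °C under anaerobic conditions. ATP luminescence viability was read in triplicate. Percent inhibition is given at the highest concentration tested.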
(In general: In ATP-based viability assays light output follows the ATP content of the culture.)

In experiment [2] the test system is Mycobacterium tuberculosis. Description: Antibacterial activity against Mycobacterium tuberculosis H37Rv after 5 days under normoxic condition by resazurin dye-based fluorescence assay. The class given is functional, organism-based. A digest of the protocol:
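H37Rv grown in 7H9/ADC/glycerol/Tyloxapol to mid-exponential phase, diluted to OD600 0.001 (~2 x 10^4 CFU/mL) in 7H9S with serially diluted compound. Incubated 5 days at 37 °C, then resazurin and Tween-80 added. Fluorescence (ex 530/em 590 nm) read after 24 h, normalised to no-drug and no-bacteria wells.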

Experiment [3] relates to Trypanosoma brucei brucei. Description: Antiparasitic activity against bloodstream form of Trypanosoma brucei brucei strain 427 after 48 hrs by resazurin dye-based assay. The class given is functional, organism-based. As to conditions: strain 427, 48 h.

A word on the MIC: it is the smallest concentration in the dilution series that meets the test's criterion for growth inhibition. Regarding `NC(=O)c1nc([N+](=O)[O-])cn1Cc1ccccc1`, the results for the IC50 with Giardia intestinalis and with Entamoeba histolytica (read-out: IC50) were 4.1 to 50 µM and over 25 µM, respectively. Moreover, the MIC in the experiment on Clostridioides difficile was over 64 µg/mL; in experiment [1] it was over 32 µg/mL.
`Cc1nc(OCc2ccccc2OC(F)(F)F)c2nc([N+](=O)[O-])cn2c1C`: the MIC in experiment [2] and in experiment [1] was over 32 µg/mL in each case. Moreover, the IC50 is over 50 µM in the experiment on Giardia intestinalis; over 50.1 µM in the experiment on Giardia intestinalis (read-out: pIC50 (converted)); over 50 µM in the experiment on Entamoeba histolytica (read-out: IC50); over 50.1 µM in the experiment on Entamoeba histolytica (read-out: pIC50 (converted)); 1.9 µM in experiment [3] (read-out: IC50); 2 µM in experiment [3] (read-out: pIC50 (converted)).
Take `CN(C)C(=O)c1nc([N+](=O)[O-])cn1Cc1ccc(OC(F)(F)F)cc1`: the IC50 with Giardia intestinalis lay within 2.7 to 7.5 µM; with Entamoeba histolytica (read-out: IC50), 10 to 45 µM. The results for the MIC (against Clostridioides difficile; in experiment [1]) were 16 to 64 µg/mL (≈ 44.7 to 179 µM) and over 32 µg/mL, respectively.
As for `NC(=O)c1nc([N+](=O)[O-])cn1Cc1ccc(F)cc1`, the IC50 was 4.1 to 50 µM in the experiment on Giardia intestinalis and over 25 µM with Entamoeba histolytica (read-out: IC50). Further, the MIC was over 64 µg/mL against Clostridioides difficile and over 32 µg/mL in experiment [1].
In the case of `Cc1[nH]c(=O)c2nc([N+](=O)[O-])cn2c1C`, the MIC in experiment [2] and in experiment [1] was over 32 µg/mL throughout. Besides, the IC50 in the experiment with Giardia intestinalis is 50 µM; with Giardia intestinalis (read-out: pIC50 (converted)), 50.1 µM; in the experiment on Entamoeba histolytica (read-out: IC50) it was over 50 µM; in the experiment on Entamoeba histolytica (read-out: pIC50 (converted)), over 50.1 µM; in experiment [3] (read-out: IC50), 2.6 µM; in experiment [3] (read-out: pIC50 (converted)), 2.51 µM.
Regarding `NC(=O)c1nc([N+](=O)[O-])cn1Cc1cccc(OC(F)(F)F)c1`, the values for the IC50 in the experiment on Giardia intestinalis and in the experiment with Entamoeba histolytica (read-out: IC50) were 4.1 to 50 µM and over 25 µM, respectively. Further, the MIC is over 64 µg/mL in the experiment with Clostridioides difficile and over 32 µg/mL in experiment [1].
On the same counts, the results for `O=C(NCc1ccccc1)c1nc([N+](=O)[O-])c[nH]1` are 0.2 to 0.5 µM, 2.2 to 4.5 µM, 4 to 16 µg/mL (≈ 16.2 to 65 µM) and over 32 µg/mL.
Regarding `Cc1c(C)n2cc([N+](=O)[O-])nc2c(=O)n1Cc1ccccc1OC(F)(F)F`, the MIC in experiment [2] and in experiment [1] was over 32 µg/mL each time. For the same molecule, the IC50 in the experiment on Giardia intestinalis was 5.3 µM; in the experiment on Giardia intestinalis (read-out: pIC50 (converted)) it was 5.01 µM; in the experiment on Entamoeba histolytica (read-out: IC50), 18 µM; with Entamoeba histolytica (read-out: pIC50 (converted)) it was 20 µM; in experiment [3] (read-out: IC50), 0.78 µM; in experiment [3] (read-out: pIC50 (converted)), 0.794 µM.
With `Cc1ccc(Cn2cc([N+](=O)[O-])nc2C(N)=O)cc1`, the results for the IC50 in the experiment with Giardia intestinalis and in the experiment on Entamoeba histolytica (read-out: IC50) were 4.1 to 50 µM and over 25 µM, respectively. Further, the MIC is over 64 µg/mL with Clostridioides difficile and over 32 µg/mL in experiment [1].
With `Cc1cn2cc([N+](=O)[O-])nc2c(=O)n1CCO`, the IC50 in the experiment on Giardia intestinalis was over 50 µM; with Giardia intestinalis (read-out: pIC50 (converted)), over 50.1 µM; with Entamoeba histolytica (read-out: IC50), over 50 µM; with Entamoeba histolytica (read-out: pIC50 (converted)) it was over 50.1 µM; in experiment [3] (read-out: IC50), 4.6 µM; in experiment [3] (read-out: pIC50 (converted)) it was 5.01 µM. For the same molecule, in experiment [1], the MIC is over 32 µg/mL.
Take `NNC(=O)c1nc([N+](=O)[O-])cn1Cc1ccc(OC(F)(F)F)cc1`: the figures for the IC50 in the experiment with Giardia intestinalis and in the experiment on Entamoeba histolytica (read-out: IC50) were 2.7 to 7.5 µM and 10 to 45 µM, respectively. Moreover, the values for the minimal inhibitory concentration (MIC) (in the experiment with Clostridioides difficile; in experiment [1]) were 16 to 64 µg/mL (≈ 46.3 to 185 µM) and over 32 µg/mL, respectively.
On to `Cc1cn2cc([N+](=O)[O-])nc2c(=O)n1Cc1ccccc1OC(F)(F)F`, for which the MIC in experiment [2] and in experiment [1] was over 32 µg/mL throughout. Moreover, the IC50 was 3.3 µM in the experiment on Giardia intestinalis; 3.16 µM in the experiment with Giardia intestinalis (read-out: pIC50 (converted)); 9.1 µM in the experiment with Entamoeba histolytica (read-out: IC50); 10 µM in the experiment on Entamoeba histolytica (read-out: pIC50 (converted)); 2.1 µM in experiment [3] (read-out: IC50); 2 µM in experiment [3] (read-out: pIC50 (converted)).
Consider `O=[N+]([O-])c1cn2cc(-c3ccccc3)nc(OCCO)c2n1`, for which the IC50 in the experiment with Giardia intestinalis is 5.2 µM; with Giardia intestinalis (read-out: pIC50 (converted)), 5.01 µM; in the experiment with Entamoeba histolytica (read-out: IC50) it was over 50 µM; with Entamoeba histolytica (read-out: pIC50 (converted)), over 50.1 µM; in experiment [3] (read-out: IC50), 1.1 µM; in experiment [3] (read-out: pIC50 (converted)), 1 µM. The MIC in experiment [1] was over 32 µg/mL.
For `Cc1ncc([N+](=O)[O-])n1CCO` [METRONIDAZOLE], the IC50 is 7.2 µM with Giardia intestinalis; 7.94 µM in the experiment with Giardia intestinalis (read-out: pIC50 (converted)); 4.3 µM in the experiment with Entamoeba histolytica (read-out: IC50); 3.98 µM with Entamoeba histolytica (read-out: pIC50 (converted)); over 40 µM in experiment [3] (read-out: IC50); over 39.8 µM in experiment [3] (read-out: pIC50 (converted)). The MIC is 0.5 µg/mL (≈ 2.92 µM) in the experiment on Clostridioides difficile and over 32 µg/mL in experiment [1].
